Data reported in ChEMBL document CHEMBL2311405, “Synthesis and biological evaluation of indenoisoquinolines that inhibit both tyrosyl-DNA phosphodiesterase I (Tdp1) and topoisomerase I (Top1)” (J Med Chem, 2013).
Activity calls are given as the source filed them. The calls are words filed in the database; no cut-off is given here.

Key:
UACC-62 = experiment: Growth inhibition of human UACC62 cells; format: functional
OVCAR-3 = experiment: Growth inhibition of human OVCAR3 cells; format: functional
SN12C = experiment: Growth inhibition of human SN12C cells; format: functional
HCT-116 = experiment: Growth inhibition of human HCT116 cells; format: functional
HOP-62 = experiment: Growth inhibition of human HOP62 cells; format: functional
SF-539 = experiment: Growth inhibition of human SF539 cells; format: functional
Summary of the method: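 Human cancer cell line panel, compounds tested at concentrations up to 10 μM. GI50 per cell line is the mean of two determinations where a standard error is given, otherwise from one determination.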

MDA-MB-435 = experiment: Growth inhibition of human MDA-MB-435 cells; format: functional
DU-145 = experiment: Growth inhibition of human DU145 cells; format: functional
[1] = molecular target: T1, DNA topoisomerase 1 (Homo sapiens) (UniProt P11387); experiment: Inhibition of recombinant Top1 (unknown origin) using 3'-[32P]-end-labeled 117 bp oligonucleotide as substrate after 20 mins by SDS-PAGE analysis relative to 1 uM MJ-3-65
T1 sequence (whole entry): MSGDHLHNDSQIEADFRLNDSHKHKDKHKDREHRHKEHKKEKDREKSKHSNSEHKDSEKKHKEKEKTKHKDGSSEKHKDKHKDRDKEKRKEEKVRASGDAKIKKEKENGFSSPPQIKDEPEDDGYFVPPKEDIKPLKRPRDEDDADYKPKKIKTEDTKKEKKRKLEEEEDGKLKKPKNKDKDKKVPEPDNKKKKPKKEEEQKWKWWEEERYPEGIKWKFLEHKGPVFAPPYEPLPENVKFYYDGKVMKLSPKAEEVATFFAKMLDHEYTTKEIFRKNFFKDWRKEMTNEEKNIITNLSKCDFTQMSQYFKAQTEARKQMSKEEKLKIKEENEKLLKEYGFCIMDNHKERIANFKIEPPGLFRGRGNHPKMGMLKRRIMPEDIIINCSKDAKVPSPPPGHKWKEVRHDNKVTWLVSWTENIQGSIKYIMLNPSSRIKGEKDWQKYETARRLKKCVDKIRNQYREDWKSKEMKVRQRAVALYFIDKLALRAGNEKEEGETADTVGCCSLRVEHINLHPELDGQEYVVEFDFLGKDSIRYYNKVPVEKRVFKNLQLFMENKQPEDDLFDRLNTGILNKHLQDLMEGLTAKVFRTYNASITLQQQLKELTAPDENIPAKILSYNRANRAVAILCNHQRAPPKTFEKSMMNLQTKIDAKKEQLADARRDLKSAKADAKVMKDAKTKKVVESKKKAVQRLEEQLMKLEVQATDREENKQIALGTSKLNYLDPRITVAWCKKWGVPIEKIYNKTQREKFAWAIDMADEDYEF

[2] = molecular target: Tyrosyl-DNA phosphodiesterase 1 (Homo sapiens, UniProt Q9NUW8); experiment: Inhibition of recombinant Tdp1 (unknown origin) using 5'-[32P]-labeled single-stranded DNA oligonucleotide containing 3'-phosphotyrosine as substrate after 15 mins by PAGE analysis
[3] = molecular target: T1, DNA topoisomerase 1 (Homo sapiens); experiment: Inhibition of recombinant Top1 (unknown origin) using 3'-[32P]-end-labeled 117 bp oligonucleotide as substrate after 20 mins by SDS-PAGE analysis
Summary of the method: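 3′-[32P]-end-labeled 117-bp DNA at 2 nM incubated with recombinant Top1 at 25 °C for 20 min across a range of compound concentrations. Stopped with SDS (0.5% final) plus formamide loading dye, then 20% denaturing PAGE. Dried gels were phosphorimaged.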

Chain of Tyrosyl-DNA phosphodiesterase 1 (Q9NUW8 whole entry): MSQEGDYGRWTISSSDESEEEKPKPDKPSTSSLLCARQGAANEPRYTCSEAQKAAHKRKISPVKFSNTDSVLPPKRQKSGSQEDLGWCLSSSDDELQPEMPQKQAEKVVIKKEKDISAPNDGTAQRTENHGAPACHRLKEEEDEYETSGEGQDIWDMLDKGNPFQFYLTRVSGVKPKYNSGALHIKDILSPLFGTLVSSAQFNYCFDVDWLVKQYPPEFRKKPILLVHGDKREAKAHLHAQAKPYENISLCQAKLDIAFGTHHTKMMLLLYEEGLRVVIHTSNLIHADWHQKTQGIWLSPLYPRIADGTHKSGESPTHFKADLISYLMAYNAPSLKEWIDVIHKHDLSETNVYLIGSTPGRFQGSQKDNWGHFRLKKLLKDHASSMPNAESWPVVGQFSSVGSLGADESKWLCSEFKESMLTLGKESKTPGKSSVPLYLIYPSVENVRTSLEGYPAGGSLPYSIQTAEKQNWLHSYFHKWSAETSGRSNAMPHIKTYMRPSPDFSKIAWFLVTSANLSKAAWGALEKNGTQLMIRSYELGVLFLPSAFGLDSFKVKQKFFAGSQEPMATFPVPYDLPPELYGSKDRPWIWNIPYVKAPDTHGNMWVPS

CCOC(=O)CNc1ccc2c3c(n(CCCN)c(=O)c2c1)-c1ccccc1C3=O
GI50 (UACC-62): 2250 nM
GI50 (OVCAR-3): 3120 nM
GI50 (SN12C): 1750 nM
GI50 (HCT-116): 440 nM
GI50 (HOP-62): 930 nM
GI50 (SF-539): 8910 nM
GI50 (MDA-MB-435): 3050 nM
GI50 (DU-145): 1680 nM

Cn1c2c(c3ccc(NC(=O)C(=O)O)cc3c1=O)C(=O)c1ccccc1-2
inhibition [1]: Active

NCCCn1c2c(c3ccc(NC(=O)CC(=O)O)cc3c1=O)C(=O)c1ccccc1-2
IC50 [2]: > 111000 nM
inhibition [3]: inactive

COC(=O)CCCC(=O)Nc1ccc2c3c(n(CCCN)c(=O)c2c1)-c1ccccc1C3=O
GI50 (UACC-62): 1220 nM
GI50 (OVCAR-3): 1470 nM
GI50 (SN12C): 1020 nM
inhibition [3]: inactive
GI50 (HCT-116): 380 nM
GI50 (HOP-62): 790 nM
GI50 (SF-539): 1470 nM
GI50 (MDA-MB-435): 2050 nM
GI50 (DU-145): 540 nM

COC(=O)CC(=O)Nc1ccc2c3c(n(C)c(=O)c2c1)-c1ccccc1C3=O
IC50 [2]: > 111000 nM
inhibition [3]: inactive

N#Cc1ccc2c3c(n(CCCn4ccnc4)c(=O)c2c1)-c1ccccc1C3=O
IC50 [2]: > 111000 nM
inhibition [1]: Active

CCOC(=O)CNc1ccc2c3c(n(C)c(=O)c2c1)-c1ccccc1C3=O
IC50 [2]: > 111000 nM
inhibition [3]: inactive

COc1ccc2c(c1)-c1c(c3ccc([N+](=O)[O-])cc3c(=O)n1CCCN)C2=O
GI50 (OVCAR-3): 540 nM
GI50 (SN12C): 150 nM
inhibition [1]: Active
GI50 (HCT-116): 60 nM
GI50 (SF-539): 610 nM
GI50 (MDA-MB-435): 580 nM
GI50 (DU-145): 180 nM

NCCCn1c2c(c3ccccc3c1=O)C(=O)c1ccccc1-2
inhibition [1]: Active

COC(=O)CC(=O)Nc1ccc2c3c(n(CCCN)c(=O)c2c1)-c1ccccc1C3=O
GI50 (UACC-62): 1690 nM
IC50 [2]: 18000 nM
GI50 (OVCAR-3): 3220 nM
GI50 (SN12C): 1460 nM
GI50 (HCT-116): 540 nM
GI50 (HOP-62): 1560 nM
GI50 (SF-539): 4030 nM
GI50 (MDA-MB-435): 2330 nM
GI50 (DU-145): 1570 nM

COC(=O)CCCC(=O)Nc1ccc2c3c(n(CCCNC(=O)OC(C)(C)C)c(=O)c2c1)-c1ccccc1C3=O
IC50 [2]: > 111000 nM
inhibition [3]: inactive

N#Cc1ccc2c3c(n(CCCN4CCOCC4)c(=O)c2c1)-c1ccccc1C3=O
IC50 [2]: > 111000 nM
inhibition [1]: Active

CC(=O)Nc1ccc2c3c(n(CCCN)c(=O)c2c1)-c1ccccc1C3=O
inhibition [3]: inactive

CC(C)(C)OC(=O)NCCCn1c2c(c3ccc(NCC(=O)O)cc3c1=O)C(=O)c1ccccc1-2
IC50 [2]: > 111000 nM
inhibition [3]: inactive

COC(=O)CCCCC(=O)Nc1ccc2c3c(n(C)c(=O)c2c1)-c1ccccc1C3=O
IC50 [2]: > 111000 nM
inhibition [3]: inactive

COC(=O)CC(=O)Nc1ccc2c3c(n(CCCNC(=O)OC(C)(C)C)c(=O)c2c1)-c1ccccc1C3=O
IC50 [2]: > 111000 nM
inhibition [3]: inactive

NCCCn1c2c(c3ccc(NC(=O)C(=O)O)cc3c1=O)C(=O)c1ccccc1-2
IC50 [2]: > 111000 nM
inhibition [3]: inactive

O=C1c2ccccc2-c2c1c1ccc([N+](=O)[O-])cc1c(=O)n2CCCO
GI50 (UACC-62): 310 nM
GI50 (OVCAR-3): 870 nM
GI50 (SN12C): 470 nM
inhibition [1]: Active
GI50 (HCT-116): 190 nM
GI50 (MDA-MB-435): 1970 nM
GI50 (DU-145): 430 nM

COc1ccc2c(c1)-c1c(c3ccc([N+](=O)[O-])cc3c(=O)n1CCCN=[N+]=[N-])C2=O
IC50 [2]: > 111000 nM
inhibition [3]: inactive

COc1ccc2c(c1)C(=O)c1c-2n(CCCN)c(=O)c2cc(I)ccc12
GI50 (UACC-62): 140 nM
GI50 (OVCAR-3): 1320 nM
GI50 (SN12C): 50 nM
GI50 (HCT-116): 70 nM
GI50 (HOP-62): 140 nM
GI50 (SF-539): 390 nM
GI50 (MDA-MB-435): 960 nM
GI50 (DU-145): 50 nM

COc1ccc2c(c1)C(=O)c1c-2n(CCCN)c(=O)c2cc(N)ccc12
GI50 (UACC-62): 100 nM
GI50 (OVCAR-3): 20 nM
GI50 (SN12C): < 10 nM
GI50 (HCT-116): < 10 nM
GI50 (HOP-62): < 10 nM
GI50 (SF-539): 30 nM
GI50 (MDA-MB-435): 120 nM
GI50 (DU-145): < 10 nM

COc1ccc2c(c1)-c1c(c3ccc([N+](=O)[O-])cc3c(=O)n1CCCN1CCOCC1)C2=O
IC50 [2]: > 111000 nM
inhibition [1]: Active

CC(=O)Nc1ccc2c3c(n(CCCN=[N+]=[N-])c(=O)c2c1)-c1ccccc1C3=O
inhibition [1]: Active

COc1ccc2c(c1)-c1c(c3ccc([N+](=O)[O-])cc3c(=O)n1CCCBr)C2=O
IC50 [2]: > 111000 nM
inhibition [1]: Active

NCCCn1c2c(c3ccc(NC(=O)CCCCC(=O)O)cc3c1=O)C(=O)c1ccccc1-2
IC50 [2]: > 111000 nM
inhibition [3]: inactive

NCCCn1c2c(c3ccc(NC(=O)CCCC(=O)O)cc3c1=O)C(=O)c1ccccc1-2
IC50 [2]: > 111000 nM
inhibition [3]: inactive

CC(=O)Nc1ccc2c3c(n(CCCN)c(=O)c2c1)-c1ccccc1C3O (configuration not stated)
inhibition [3]: inactive

COC(=O)C(=O)Nc1ccc2c3c(n(C)c(=O)c2c1)-c1ccccc1C3=O
IC50 [2]: > 111000 nM
inhibition [3]: inactive

CC(C)(C)OC(=O)NCCCn1c2c(c3ccc(NC(=O)CCCC(=O)O)cc3c1=O)C(=O)c1ccccc1-2
IC50 [2]: > 111000 nM
inhibition [3]: inactive

Cn1c2c(c3ccc(NCC(=O)O)cc3c1=O)C(=O)c1ccccc1-2
IC50 [2]: > 111000 nM
inhibition [3]: inactive

NCCCn1c2c(c3ccc(NC(=O)CCC(=O)O)cc3c1=O)C(=O)c1ccccc1-2
IC50 [2]: > 111000 nM
inhibition [3]: inactive

NCCCn1c2c(c3ccc(N)cc3c1=O)C(=O)c1ccccc1-2
GI50 (UACC-62): 300 nM
GI50 (OVCAR-3): 130 nM
GI50 (SN12C): 230 nM
GI50 (HCT-116): 180 nM
GI50 (HOP-62): 270 nM
GI50 (SF-539): 340 nM
GI50 (MDA-MB-435): 230 nM
GI50 (DU-145): 120 nM

Cn1c2c(c3ccc(NC(=O)CC(=O)O)cc3c1=O)C(=O)c1ccccc1-2
IC50 [2]: > 111000 nM

COC(=O)CCC(=O)Nc1ccc2c3c(n(CCCNC(=O)OC(C)(C)C)c(=O)c2c1)-c1ccccc1C3=O
IC50 [2]: > 111000 nM
inhibition [3]: inactive

COC(=O)CCC(=O)Nc1ccc2c3c(n(C)c(=O)c2c1)-c1ccccc1C3=O
IC50 [2]: > 111000 nM

COC(=O)CCCC(=O)Nc1ccc2c3c(n(C)c(=O)c2c1)-c1ccccc1C3=O
IC50 [2]: > 111000 nM
inhibition [3]: inactive

COC(=O)CCCCC(=O)Nc1ccc2c3c(n(CCCN)c(=O)c2c1)-c1ccccc1C3=O
GI50 (UACC-62): 2430 nM
GI50 (OVCAR-3): 3520 nM
GI50 (SN12C): 1820 nM
GI50 (HCT-116): 510 nM
GI50 (HOP-62): 2320 nM
GI50 (SF-539): 5650 nM
GI50 (MDA-MB-435): 4300 nM
GI50 (DU-145): 770 nM

CC(=O)Nc1ccc2c3c(n(CCCO)c(=O)c2c1)-c1ccccc1C3=O
inhibition [3]: inactive
